Experimental data from ChEMBL document CHEMBL1146502, “Dimeric flavonol glycoside and galloylated C-glucosylchromones from Kunzea ambigua” (J Nat Prod, 2004).

How the values were obtained:
Type in all cases: cell-based
Raji [1] = assay: Inhibition of TPA-induced EBV-early antigen activation in human Raji cells assessed as EA activation at 1000 molar ratio after 48 hrs relative to TPA; conditions: human gammaherpesvirus 4
Procedure, shortened: (§1)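 Raji cells (EBV genome-carrying, virus nonproducer) were grown in RPMI-1640 with 10% FBS. Cells at 1 × 10⁶/mL were held 48 h at 37 °C with 4 mM n-butyric acid, TPA 20 ng (32 pmol)/mL, and test compound in DMSO, dosed as a mol ratio to TPA. EA-positive cells in smears were scored by indirect immunofluorescence, with ≥500 cells counted, in triplicate. Results are given relative to the butyrate+TPA control (100%).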

[2] = Cytotoxicity against human Raji cells assessed as cell viability at 100 molar ratio; conditions: read-out: Activity
Raji [3] = assay: Inhibition of TPA-induced EBV-early antigen activation in human Raji cells assessed as EA activation at 10 molar ratio after 48 hrs relative to TPA; conditions: human gammaherpesvirus 4; procedure, shortened: as §1
[4] = Cytotoxicity against human Raji cells assessed as cell viability at 1000 molar ratio; conditions: read-out: Activity
[5] = Cytotoxicity against human Raji cells assessed as cell viability at 10 molar ratio; conditions: read-out: Activity
[6] = Cytotoxicity against human Raji cells assessed as cell viability at 500 molar ratio; conditions: read-out: Activity
Raji [7] = assay: Inhibition of TPA-induced EBV-early antigen activation in human Raji cells assessed as EA activation at 100 molar ratio after 48 hrs relative to TPA; conditions: human gammaherpesvirus 4; procedure, shortened: as §1
Raji [8] = assay: Inhibition of TPA-induced EBV-early antigen activation in human Raji cells assessed as EA activation at 500 molar ratio after 48 hrs relative to TPA; conditions: human gammaherpesvirus 4; procedure, shortened: as §1

Row | SMILES | EBV-EA activation relative to control (%) (Raji [1]) | viability at 100 molar ratio [2] | EBV-EA activation relative to control (%) (Raji [3]) | viability at 1000 molar ratio [4] | viability at 10 molar ratio [5] | viability at 500 molar ratio [6] | EBV-EA activation relative to control (%) (Raji [7]) | EBV-EA activation relative to control (%) (Raji [8])
1 | O=C(O[C@@H]1Cc2c(O)cc(O)cc2O[C@@H]1c1cc(O)c(O)c(O)c1)c1cc(O)c(O)c(O)c1 [EPIGALOCATECHIN GALLATE] | 6.4% | 80% | 87.7% | 70% | 80% | 80% | 68.1% | 34.9%
2 | CC(C)c1cc(=O)c2c(O)c([C@@H]3O[C@H](CO)[C@@H](O)[C@H](O)[C@H]3O)c(O)cc2o1 | 4.6% | 80% | 91% | 70% | 80% | 80% | 65% | 23.7%
3 | Cc1c(O)c(Cc2c(O)cc3oc(-c4ccc(O)c(O)c4)c(O[C@@H]4O[C@@H](C)[C@H](O)[C@@H](O)[C@H]4O)c(=O)c3c2O)c2oc(-c3ccc(O)c(O)c3)c(O[C@@H]3O[C@@H](C)[C@H](O)[C@@H](O)[C@H]3O)c(=O)c2c1O [KUNZEAGIN A] | 4.3% | 80% | 90.5% | 70% | 80% | 80% | 66.1% | 32.5%
4 | CC(C)c1cc(=O)c2c(O)c([C@@H]3O[C@H](CO)[C@@H](O)[C@H](O)[C@H]3OC(=O)c3cc(O)c(O)c(O)c3)c(O)cc2o1 | 5.9% | 80% | 94.8% | 70% | 80% | 80% | 70.4% | 26.8%
5 | CC(C)c1cc(=O)c2c(O)cc(O)c([C@@H]3O[C@H](CO)[C@@H](O)[C@H](O)[C@H]3O)c2o1 | 9.1% | 80% | 100% | 70% | 80% | 80% | 72.5% | 29.6%
6 | CC(C)c1cc(=O)c2c(O)cc(O)c([C@@H]3O[C@H](CO)[C@@H](O)[C@H](O)[C@H]3OC(=O)c3cc(O)c(O)c(O)c3)c2o1 | 11.5% | 80% | 100% | 70% | 80% | 80% | 74.7% | 31.6%
